# Key:
# CAL-27 [1] = assay: Antiproliferative activity against human CAL27 cells measured after 72 hrs by MTT assay; assay type: functional, cell-based; conditions: CAL-27, 72 h
# [2] = Antiproliferative activity against human Cal27CisR cells measured after 72 hrs by MTT assay; assay type: functional, cell-based
# [3] = Antiproliferative activity against human Med8A cells after 72 hrs by Celltiter-Glo assay; assay type: functional, cell-based
# ONS-76 = assay: Antiproliferative activity against human ONS76 cells after 72 hrs by Celltiter-Glo assay; assay type: functional, cell-based; conditions: ONS-76, 72 h
# Homo sapiens = organism: Homo sapiens; assay: Selectivity index, ratio of IC50 for human recombinant HDAC8 to IC50 for full length human recombinant N-terminal GST-tagged HDAC6 expressed in baculovirus infected sf9 cells
# In short: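 Ratio of isolated-enzyme IC50 values. HDAC1, HDAC6 and HDAC8 IC50s were each the mean ± SD of three independent experiments.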
# CAL-27 [4] = assay: Potentiation of 0.5 uM cisplatin-induced cytotoxicity against human CAL27 cells assessed as decrease in cell viability measuring combination index at 500 uM preincubated for 48 hrs followed by cisplatin treatment measured after 72 hrs by MTT assay; assay type: functional; conditions: in the assay text read “at 500 nM” for “at 500 uM”
# In short: (§1)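 Cal27 and cisplatin-resistant Cal27CisR cells were preincubated with the HDAC inhibitor for 48 h, then given cisplatin in combination. Viability was read by MTT after 72 h. The combination index was computed by the Chou–Talalay method: CI > 1 is antagonism, CI = 1 is additive, and CI < 0.9 is synergism. Points with fraction affected below 0.20 were flagged.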
# CAL-27 [5] = assay: Potentiation of 0.5 uM cisplatin-induced cytotoxicity against human CAL27 cells assessed as decrease in cell viability measuring combination index at 700 uM preincubated for 48 hrs followed by cisplatin treatment measured after 72 hrs by MTT assay; assay type: functional; conditions: in the assay text read “at 700 nM” for “at 700 uM”; in short: as §1
# CAL-27 [6] = assay: Potentiation of 0.5 uM cisplatin-induced cytotoxicity against human CAL27 cells assessed as decrease in cell viability by measuring combination index at 800 uM preincubated for 48 hrs followed by cisplatin treatment measured after 72 hrs by MTT assay; assay type: functional; in short: as §1
# CAL-27 [7] = assay: Potentiation of 1 uM cisplatin-induced cytotoxicity against human CAL27 cells assessed as decrease in cell viability by measuring combination index at 600 uM preincubated for 48 hrs followed by cisplatin treatment measured after 72 hrs by MTT assay; assay type: functional
# In short: (§2)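 HDAC inhibitor was added 48 h before cisplatin, then cells were exposed to cisplatin for 72 h and viability was read by MTT assay. Combination index was computed by the Chou–Talalay method: CI > 1 is antagonism, CI = 1 additive, CI < 0.9 synergism. Points with fraction affected below 0.20 were flagged.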
# CAL-27 [8] = assay: Potentiation of 2 uM cisplatin-induced cytotoxicity against human CAL27 cells assessed as decrease in cell viability by measuring combination index at 600 uM preincubated for 48 hrs followed by cisplatin treatment measured after 72 hrs by MTT assay; assay type: functional; conditions: in the assay text read “at 600 nM” for “at 600 uM”; in short: as §2
# CAL-27 [9] = assay: Potentiation of 2 uM cisplatin-induced cytotoxicity against human CAL27 cells assessed as decrease in cell viability by measuring combination index at 800 uM preincubated for 48 hrs followed by cisplatin treatment measured after 72 hrs by MTT assay; assay type: functional; conditions: in the assay text read “at 800 nM” for “at 800 uM”; in short: as §2
# CAL-27 [10] = assay: Potentiation of 5 uM cisplatin-induced cytotoxicity against human CAL27 cells assessed as decrease in cell viability by measuring combination index at 500 uM preincubated for 48 hrs followed by cisplatin treatment measured after 72 hrs by MTT assay; assay type: functional; conditions: in the assay text read “at 500 nM” for “at 500 uM”; in short: as §2
# CAL-27 [11] = assay: Potentiation of 5 uM cisplatin-induced cytotoxicity against human CAL27 cells assessed as decrease in cell viability by measuring combination index at 600 uM preincubated for 48 hrs followed by cisplatin treatment measured after 72 hrs by MTT assay; assay type: functional; conditions: in the assay text read “at 600 nM” for “at 600 uM”; in short: as §2
# CAL-27 [12] = assay: Potentiation of 5 uM cisplatin-induced cytotoxicity against human CAL27 cells assessed as decrease in cell viability by measuring combination index at 700 uM preincubated for 48 hrs followed by cisplatin treatment measured after 72 hrs by MTT assay; assay type: functional; conditions: in the assay text read “at 700 nM” for “at 700 uM”; in short: as §2
# [13] = target: T1, Histone deacetylase 1/6 (Homo sapiens) (UniProt Q13547+Q9UBN7); assay: Inhibition of HDAC1/HDAC6 in human Cal27CisR cells assessed as potentiation of 1 uM cisplatin-induced cytotoxicity by measuring combination index at 800 uM preincubated for 48 hrs followed by cisplatin treatment measured after 72 hrs by MTT assay; assay type: cell-based
# T1 sequence (Q13547 whole entry, looked up): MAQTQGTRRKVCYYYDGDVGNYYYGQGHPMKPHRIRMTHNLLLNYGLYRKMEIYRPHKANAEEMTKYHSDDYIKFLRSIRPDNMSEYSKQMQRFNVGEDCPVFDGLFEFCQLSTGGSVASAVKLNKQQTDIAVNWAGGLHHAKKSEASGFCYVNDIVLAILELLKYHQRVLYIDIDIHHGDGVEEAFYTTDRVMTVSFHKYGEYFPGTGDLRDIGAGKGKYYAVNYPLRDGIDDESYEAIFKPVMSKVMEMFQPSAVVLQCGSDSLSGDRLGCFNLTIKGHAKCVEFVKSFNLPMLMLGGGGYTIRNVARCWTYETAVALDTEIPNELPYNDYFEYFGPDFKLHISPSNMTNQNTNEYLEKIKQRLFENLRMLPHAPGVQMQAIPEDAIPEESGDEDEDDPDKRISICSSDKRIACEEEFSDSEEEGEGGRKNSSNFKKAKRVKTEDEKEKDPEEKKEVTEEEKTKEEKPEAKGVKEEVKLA
# T1 sequence (Q9UBN7 whole entry, looked up): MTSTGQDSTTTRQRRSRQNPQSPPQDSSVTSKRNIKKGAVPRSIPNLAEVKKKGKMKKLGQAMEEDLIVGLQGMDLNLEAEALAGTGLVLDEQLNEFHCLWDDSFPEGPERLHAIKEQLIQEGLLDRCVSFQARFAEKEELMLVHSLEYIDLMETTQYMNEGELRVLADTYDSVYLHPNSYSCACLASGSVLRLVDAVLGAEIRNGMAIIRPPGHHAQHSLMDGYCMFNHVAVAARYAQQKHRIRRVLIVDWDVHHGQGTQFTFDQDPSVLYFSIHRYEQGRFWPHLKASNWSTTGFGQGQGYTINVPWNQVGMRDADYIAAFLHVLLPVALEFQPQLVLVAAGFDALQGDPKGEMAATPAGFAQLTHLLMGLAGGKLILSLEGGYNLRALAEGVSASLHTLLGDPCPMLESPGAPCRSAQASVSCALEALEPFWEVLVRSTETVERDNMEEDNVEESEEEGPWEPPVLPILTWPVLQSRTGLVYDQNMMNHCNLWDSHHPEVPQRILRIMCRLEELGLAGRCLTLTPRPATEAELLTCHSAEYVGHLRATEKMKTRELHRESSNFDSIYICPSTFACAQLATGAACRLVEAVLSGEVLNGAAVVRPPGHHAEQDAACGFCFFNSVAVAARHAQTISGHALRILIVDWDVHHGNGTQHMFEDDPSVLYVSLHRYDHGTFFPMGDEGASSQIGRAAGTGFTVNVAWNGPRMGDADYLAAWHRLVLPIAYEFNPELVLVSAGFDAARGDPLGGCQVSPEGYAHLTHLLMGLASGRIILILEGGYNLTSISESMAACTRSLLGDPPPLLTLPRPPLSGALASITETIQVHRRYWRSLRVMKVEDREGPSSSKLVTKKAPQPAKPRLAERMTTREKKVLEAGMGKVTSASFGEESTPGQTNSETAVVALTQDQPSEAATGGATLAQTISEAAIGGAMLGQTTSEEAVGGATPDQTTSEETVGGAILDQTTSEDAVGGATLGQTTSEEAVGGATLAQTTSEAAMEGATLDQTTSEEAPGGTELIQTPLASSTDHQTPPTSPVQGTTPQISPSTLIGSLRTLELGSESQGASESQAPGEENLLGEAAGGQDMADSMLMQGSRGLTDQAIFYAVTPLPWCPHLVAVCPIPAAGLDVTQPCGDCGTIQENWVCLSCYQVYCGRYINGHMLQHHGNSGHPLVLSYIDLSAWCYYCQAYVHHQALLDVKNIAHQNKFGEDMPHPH
# In short: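 Cal27CisR cells preincubated 48 h with the HDAC inhibitor, then exposed to cisplatin for 72 h. Viability read by MTT. Combination index calculated by the Chou–Talalay method: CI > 1 antagonism, CI = 1 additive, CI < 0.9 synergism. Points with fraction affected below 0.20 are flagged. Values are the mean of three experiments.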
# [14] = target: T1, Histone deacetylase 1/6 (Homo sapiens); assay: Inhibition of HDAC1/HDAC6 in human Cal27CisR cells assessed as potentiation of 5 uM cisplatin-induced cytotoxicity by measuring combination index at 500 uM preincubated for 48 hrs followed by cisplatin treatment measured after 72 hrs by MTT assay; assay type: cell-based; in short: as §1
# [15] = target: T1, Histone deacetylase 1/6 (Homo sapiens); assay: Inhibition of HDAC1/HDAC6 in human Cal27CisR cells assessed as potentiation of 10 uM cisplatin-induced cytotoxicity by measuring combination index at 500 nM preincubated for 48 hrs followed by cisplatin treatment measured after 72 hrs by MTT assay
# [16] = target: T1, Histone deacetylase 1/6 (Homo sapiens); assay: Inhibition of HDAC1/HDAC6 in human Cal27CisR cells assessed as potentiation of 10 uM cisplatin-induced cytotoxicity by measuring combination index at 800 nM preincubated for 48 hrs followed by cisplatin treatment measured after 72 hrs by MTT assay
# [17] = target: T1, Histone deacetylase 1/6 (Homo sapiens); assay: Inhibition of HDAC1/HDAC6 in human Cal27CisR cells assessed as potentiation of 20 uM cisplatin-induced cytotoxicity by measuring combination index at 600 nM preincubated for 48 hrs followed by cisplatin treatment measured after 72 hrs by MTT assay
# [18] = target: T1, Histone deacetylase 1/6 (Homo sapiens); assay: Inhibition of HDAC1/HDAC6 in human Cal27CisR cells assessed as potentiation of 20 uM cisplatin-induced cytotoxicity by measuring combination index at 700 nM preincubated for 48 hrs followed by cisplatin treatment measured after 72 hrs by MTT assay
# [19] = target: T1, Histone deacetylase 1/6 (Homo sapiens); assay: Inhibition of HDAC1/HDAC6 in human Cal27CisR cells assessed as potentiation of 3.16 uM cisplatin-induced cytotoxicity by measuring combination index at 700 nM preincubated for 48 hrs followed by cisplatin treatment measured after 72 hrs by MTT assay
SMILES,IC50 (CAL-27 [1]),IC50 [2],IC50 [3],IC50 (ONS-76),Ratio IC50 (Homo sapiens),CI (CAL-27 [4]),CI (CAL-27 [5]),CI (CAL-27 [6]),CI (CAL-27 [7]),CI (CAL-27 [8]),CI (CAL-27 [9]),CI (CAL-27 [10]),CI (CAL-27 [11]),CI (CAL-27 [12]),CI [13],CI [14],CI [15],CI [16],CI [17],CI [18],further results
COc1cc(NC(=O)NOCCCCCC(=O)NO)c2ncccc2c1,900 nM,1300 nM,1210 nM,2670 nM,> 100,0.87,0.97,0.93,0.57,0.37,0.43,0.35,0.34,0.32,0.81,0.96,0.36,0.35,0.37,0.37,CI [19]: 0.56
COc1cc(NC(=O)NOCCCCCC(=O)NO)c2nccc(C)c2c1,600 nM,1300 nM,600 nM,590 nM,> 100,0.49,0.57,0.51,0.37,0.26,0.38,0.29,0.33,0.41,1.09,0.28,0.25,0.23,0.21,0.25,CI [19]: 0.28
COc1cc(NC(=O)NOCCCCCC(=O)NO)c2nc(OC)cc(C)c2c1,1000 nM,1300 nM,590 nM,650 nM,550,0.66,0.7,0.79,0.53,0.49,0.66,0.43,0.49,0.64,0.65,0.19,0.16,0.23,0.19,0.21,CI [19]: 0.28

# Reference: ChEMBL document CHEMBL4014350, “Alkoxyurea-Based Histone Deacetylase Inhibitors Increase Cisplatin Potency in Chemoresistant Cancer Cell Lines” (J Med Chem, 2017)
